This note sets out measurements from ChEMBL document CHEMBL1149164, “Design of potent and selective agonists for the human vasopressin V1b receptor based on modifications of [deamino-cys1]arginine vasopressin at position 4” (J Med Chem, 2004).

Bridge positions count the residues as written; N and C are the ends. Square brackets hold non-standard residues; d marks the D form. Peptide text beside a SMILES is read from it. Cha = N[C@@H](CC1CCCCC1)C(=O)O; Mpa = O=C(O)CCS

The target in one test is Vasopressin V1a receptor (Homo sapiens, UniProt P37288). In words: Binding affinity against human vasopressin V1a receptor was determined by using plasma membranes from CHO cells stably transfected with VP/OT receptors. The class given is cell membranes. The method, boiled down:
(§1)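 Competition binding on plasma membranes from stably transfected CHO cells (human receptors). Membranes (1–20 µg protein) incubated 60 min at 30 °C in 50 mM Tris-HCl pH 7.4, 3 mM MgCl2, 1 mg/mL BSA, leupeptine, 0.1 mM PMSF, with 0.5–3 nM [3H]AVP and increasing analogue; nonspecific binding with 1 µM AVP.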

A further test addresses Vasopressin V2 receptor (Homo sapiens, UniProt P30518). In words: Binding affinity against human vasopressin V2 receptor was determined by using plasma membranes from CHO cells stably transfected with VP/OT receptors. The class given is cell membranes. In short, it runs like this: as §1

Broadly, the Ki is a dissociation constant, usually derived from enzyme kinetics or from competition with a known ligand. A low value points to tighter binding.

Chain of Vasopressin V2 receptor (P30518 whole entry): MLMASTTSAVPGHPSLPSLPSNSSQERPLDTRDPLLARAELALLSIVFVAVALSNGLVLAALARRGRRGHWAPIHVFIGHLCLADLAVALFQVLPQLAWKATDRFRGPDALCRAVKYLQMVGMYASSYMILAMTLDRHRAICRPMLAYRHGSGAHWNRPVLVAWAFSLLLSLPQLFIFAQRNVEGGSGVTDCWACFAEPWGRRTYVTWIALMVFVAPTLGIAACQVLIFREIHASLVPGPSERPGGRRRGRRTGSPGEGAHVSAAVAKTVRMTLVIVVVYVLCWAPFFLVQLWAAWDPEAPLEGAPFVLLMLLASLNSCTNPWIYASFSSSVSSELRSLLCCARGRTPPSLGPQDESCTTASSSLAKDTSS
Chain of Vasopressin V1a receptor (P37288 whole entry): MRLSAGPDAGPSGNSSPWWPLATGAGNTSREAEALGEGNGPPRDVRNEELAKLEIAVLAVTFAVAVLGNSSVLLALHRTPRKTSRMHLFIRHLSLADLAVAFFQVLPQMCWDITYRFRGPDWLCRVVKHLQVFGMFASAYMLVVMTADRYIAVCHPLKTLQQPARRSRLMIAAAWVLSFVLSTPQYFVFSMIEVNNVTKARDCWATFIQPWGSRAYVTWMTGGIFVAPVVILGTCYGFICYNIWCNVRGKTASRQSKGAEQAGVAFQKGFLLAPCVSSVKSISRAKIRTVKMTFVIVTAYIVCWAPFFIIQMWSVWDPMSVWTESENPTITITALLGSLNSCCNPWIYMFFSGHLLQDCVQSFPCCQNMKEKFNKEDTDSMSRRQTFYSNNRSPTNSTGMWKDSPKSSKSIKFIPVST

In the case of `NC(=O)CNC(=O)[C@H](CCCN=C(N)N)NC(=O)[C@@H]1CCCN1C(=O)[C@@H]1CSSCCC(=O)N[C@@H](Cc2ccc(O)cc2)C(=O)N[C@@H](Cc2ccccc2)C(=O)N[C@@H](Cc2cccs2)C(=O)N[C@@H](CC(N)=O)C(=O)N1` (stereo in doubt), the inhibitory constant (Ki) on Vasopressin V1a receptor worked out at 63.3 nM; at Vasopressin V2 receptor, 4420 nM.
Regarding `NC(=O)CNC(=O)[C@H](CCCN=C(N)N)NC(=O)[C@@H]1CCCN1C(=O)[C@@H]1CSSCCC(=O)N[C@@H](Cc2ccc(O)cc2)C(=O)N[C@@H](Cc2ccccc2)C(=O)NCC(=O)N[C@@H](CC(N)=O)C(=O)N1`, the inhibition constant Ki at Vasopressin V1a receptor was found to be 276 nM; on Vasopressin V2 receptor it was 554 nM.
As for `NCCC[C@@H]1NC(=O)[C@H](Cc2ccccc2)NC(=O)[C@H](Cc2ccc(O)cc2)NC(=O)CCSSC[C@@H](C(=O)N2CCC[C@H]2C(=O)N[C@@H](CCCN=C(N)N)C(=O)NCC(N)=O)NC(=O)[C@H](CC(N)=O)NC1=O` (stereo in doubt), the results for the inhibition constant Ki on Vasopressin V1a receptor and at Vasopressin V2 receptor were 88 nM and 1130 nM, respectively.
For the compound `NC[C@@H]1NC(=O)[C@H](Cc2ccccc2)NC(=O)[C@H](Cc2ccc(O)cc2)NC(=O)CCSSC[C@@H](C(=O)N2CCC[C@H]2C(=O)N[C@@H](CCCN=C(N)N)C(=O)NCC(N)=O)NC(=O)[C@H](CC(N)=O)NC1=O` (stereo in doubt), the Ki amounted to 19.7 nM at Vasopressin V1a receptor and 36.8 nM at Vasopressin V2 receptor.
As for `NC(=O)CNC(=O)[C@H](CCCN=C(N)N)NC(=O)[C@@H]1CCCN1C(=O)[C@@H]1CSSCCC(=O)N[C@@H](Cc2ccc(O)cc2)C(=O)N[C@@H](Cc2ccccc2)C(=O)N[C@@H](Cc2c[nH]c3ccccc23)C(=O)N[C@@H](CC(N)=O)C(=O)N1` (stereo in doubt), the Ki at Vasopressin V1a receptor stood at 75 nM; on Vasopressin V2 receptor, 80 nM.
The like results for `NC(=O)CNC(=O)[C@H](CCCN=C(N)N)NC(=O)[C@@H]1CCCN1C(=O)[C@@H]1CSSCCC(=O)N[C@@H](Cc2ccc(O)cc2)C(=O)N[C@@H](Cc2ccccc2)C(=O)N[C@@H](CC2CCCCC2)C(=O)N[C@@H](CC(N)=O)C(=O)N1` ([Mpa]YF[Cha]NCPRG-NH2; disulfide 1-6) were, in that order, 151 nM and 750 nM.
`CCC[C@@H]1NC(=O)[C@H](Cc2ccccc2)NC(=O)[C@H](Cc2ccc(O)cc2)NC(=O)CCSSC[C@@H](C(=O)N2CCC[C@H]2C(=O)N[C@@H](CCCN=C(N)N)C(=O)NCC(N)=O)NC(=O)[C@H](CC(N)=O)NC1=O` (stereo in doubt): the Ki on Vasopressin V1a receptor amounted to 22.5 nM; on Vasopressin V2 receptor, 24.1 nM.
Consider `NC(=O)CNC(=O)[C@H](CCCN=C(N)N)NC(=O)[C@@H]1CCCN1C(=O)[C@@H]1CSSCCC(=O)N[C@@H](Cc2ccc(O)cc2)C(=O)N[C@@H](Cc2ccccc2)C(=O)N[C@@H](CO)C(=O)N[C@@H](CC(N)=O)C(=O)N1` (stereo in doubt), for which the Ki came out at 13 nM on Vasopressin V1a receptor and 24.7 nM on Vasopressin V2 receptor.
With `NCC[C@@H]1NC(=O)[C@H](Cc2ccccc2)NC(=O)[C@H](Cc2ccc(O)cc2)NC(=O)CCSSC[C@@H](C(=O)N2CCC[C@H]2C(=O)N[C@@H](CCCN=C(N)N)C(=O)NCC(N)=O)NC(=O)[C@H](CC(N)=O)NC1=O` (stereo in doubt), the Ki on Vasopressin V1a receptor stood at 36.3 nM; on Vasopressin V2 receptor, 568 nM.
For the compound `NCCCC[C@@H]1NC(=O)[C@H](Cc2ccccc2)NC(=O)[C@H](Cc2ccc(O)cc2)NC(=O)CCSSC[C@@H](C(=O)N2CCC[C@H]2C(=O)N[C@@H](CCCN=C(N)N)C(=O)NCC(N)=O)NC(=O)[C@H](CC(N)=O)NC1=O` (stereo in doubt), the values for the Ki on Vasopressin V1a receptor and at Vasopressin V2 receptor were 463 nM and 11200 nM, respectively.
The like results for `NC(=O)CNC(=O)[C@H](CCCN=C(N)N)NC(=O)[C@@H]1CCCN1C(=O)[C@@H]1CSSCCC(=O)N[C@@H](Cc2ccc(O)cc2)C(=O)N[C@@H](Cc2ccccc2)C(=O)N[C@@H](CCCCN=C(N)N)C(=O)N[C@@H](CC(N)=O)C(=O)N1` (stereo in doubt) were, in that order, 48.2 nM and 1390 nM.
On the same counts, the results for `NC(=O)CNC(=O)[C@H](CCCN=C(N)N)NC(=O)[C@@H]1CCCN1C(=O)[C@@H]1CSSCCC(=O)N[C@@H](Cc2ccc(O)cc2)C(=O)N[C@@H](Cc2ccccc2)C(=O)N[C@@H](CCC(=O)O)C(=O)N[C@@H](CC(N)=O)C(=O)N1` (stereo in doubt) are 436 nM and 1090 nM.
On to `N=C(N)NCCC[C@@H]1NC(=O)[C@H](Cc2ccccc2)NC(=O)[C@H](Cc2ccc(O)cc2)NC(=O)CCSSC[C@@H](C(=O)N2CCC[C@H]2C(=O)N[C@@H](CCCN=C(N)N)C(=O)NCC(N)=O)NC(=O)[C@H](CC(N)=O)NC1=O` (stereo in doubt), for which the inhibitory constant (Ki) on Vasopressin V1a receptor stood at 54.2 nM; at Vasopressin V2 receptor it was 131 nM.
`NC(=O)CNC(=O)[C@H](CCCN=C(N)N)NC(=O)[C@@H]1CCCN1C(=O)[C@@H]1CSSCCC(=O)N[C@@H](Cc2ccc(O)cc2)C(=O)N[C@@H](Cc2ccccc2)C(=O)N[C@@H](CC(N)=O)C(=O)N[C@@H](CC(N)=O)C(=O)N1` (stereo in doubt) displayed a Ki at Vasopressin V2 receptor of 50 nM.
For `NC(=O)CNC(=O)[C@H](CCCN=C(N)N)NC(=O)[C@@H]1CCCN1C(=O)[C@@H]1CSSCCC(=O)N[C@@H](Cc2ccc(O)cc2)C(=O)N[C@@H](Cc2ccccc2)C(=O)N[C@@H](Cc2ccc(O)cc2)C(=O)N[C@@H](CC(N)=O)C(=O)N1` (stereo in doubt), the Ki on Vasopressin V1a receptor turned out to be 36.9 nM; on Vasopressin V2 receptor it was 621 nM.
Regarding `CC[C@H](C)[C@@H]1NC(=O)[C@H](Cc2ccccc2)NC(=O)[C@H](Cc2ccc(O)cc2)NC(=O)CCSSC[C@@H](C(=O)N2CCC[C@H]2C(=O)N[C@@H](CCCN=C(N)N)C(=O)NCC(N)=O)NC(=O)[C@H](CC(N)=O)NC1=O`, the Ki at Vasopressin V1a receptor turned out to be 16.8 nM; on Vasopressin V2 receptor, 9.9 nM.
`CC(C)C[C@@H]1NC(=O)[C@H](Cc2ccccc2)NC(=O)[C@H](Cc2ccc(O)cc2)NC(=O)CCSSC[C@@H](C(=O)N2CCC[C@H]2C(=O)N[C@@H](CCCN=C(N)N)C(=O)NCC(N)=O)NC(=O)[C@H](CC(N)=O)NC1=O`: the Ki on Vasopressin V1a receptor came out at 44.1 nM; on Vasopressin V2 receptor, 245 nM.
With `C[C@@H]1NC(=O)[C@H](Cc2ccccc2)NC(=O)[C@H](Cc2ccc(O)cc2)NC(=O)CCSSC[C@@H](C(=O)N2CCC[C@H]2C(=O)N[C@@H](CCCN=C(N)N)C(=O)NCC(N)=O)NC(=O)[C@H](CC(N)=O)NC1=O`, the inhibition constant Ki on Vasopressin V1a receptor was found to be 21.8 nM; on Vasopressin V2 receptor it was 13.7 nM.
Consider `CC(C)[C@@H]1NC(=O)[C@H](Cc2ccccc2)NC(=O)[C@H](Cc2ccc(O)cc2)NC(=O)CCSSC[C@@H](C(=O)N2CCC[C@H]2C(=O)N[C@@H](CCCN=C(N)N)C(=O)NCC(N)=O)NC(=O)[C@H](CC(N)=O)NC1=O` ([Mpa]YFVNCPRG-NH2; disulfide 1-6), for which the inhibitory constant (Ki) at Vasopressin V1a receptor amounted to 11.4 nM; on Vasopressin V2 receptor, 1.2 nM.
For `CC[C@@H]1NC(=O)[C@H](Cc2ccccc2)NC(=O)[C@H](Cc2ccc(O)cc2)NC(=O)CCSSC[C@@H](C(=O)N2CCC[C@H]2C(=O)N[C@@H](CCCN=C(N)N)C(=O)NCC(N)=O)NC(=O)[C@H](CC(N)=O)NC1=O` (stereo in doubt), the results for the inhibition constant Ki on Vasopressin V1a receptor and at Vasopressin V2 receptor were 19.7 nM and 2.1 nM, respectively.
For `C[C@@H](O)[C@@H]1NC(=O)[C@H](Cc2ccccc2)NC(=O)[C@H](Cc2ccc(O)cc2)NC(=O)CCSSC[C@@H](C(=O)N2CCC[C@H]2C(=O)N[C@@H](CCCN=C(N)N)C(=O)NCC(N)=O)NC(=O)[C@H](CC(N)=O)NC1=O` (stereo in doubt), the Ki at Vasopressin V1a receptor was found to be 2.9 nM; at Vasopressin V2 receptor, 1.5 nM.
`CCCC[C@@H]1NC(=O)[C@H](Cc2ccccc2)NC(=O)[C@H](Cc2ccc(O)cc2)NC(=O)CCSSC[C@@H](C(=O)N2CCC[C@H]2C(=O)N[C@@H](CCCN=C(N)N)C(=O)NCC(N)=O)NC(=O)[C@H](CC(N)=O)NC1=O` (stereo in doubt): the results for the Ki on Vasopressin V1a receptor and at Vasopressin V2 receptor were 28.1 nM and 117 nM, respectively.
As for `NC(=O)CNC(=O)[C@H](CCCN=C(N)N)NC(=O)[C@@H]1CCCN1C(=O)[C@@H]1CSSCCC(=O)N[C@@H](Cc2ccc(O)cc2)C(=O)N[C@@H](Cc2ccccc2)C(=O)N[C@@H](Cc2ccccc2)C(=O)N[C@@H](CC(N)=O)C(=O)N1` (stereo in doubt), the results for the Ki at Vasopressin V1a receptor and at Vasopressin V2 receptor were 80 nM and 1070 nM, respectively.
